Screening data: PubChem BioAssay, Sanford-Burnham Center for Chemical Genomics
Compounds with a hit are over-represented: about 1.1% of the library has one in this group of screens.
Diaph inh CS: inhibits diaphorase or chemically oxidizes, flagging diaphorase assay artifacts | inhibition, % at 20 µM | 190,000 compounds, 0.69% hits | diaphorase resazurin-to-resorufin fluorescence, NADH, 16 min; bacterial (C. kluyveri) enzyme, not human;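 active means primary screen inhibition at 20 µM above a set limit, cut at about 50% in these data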;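 further: plate controls were DMSO with full reaction for no effect and wells lacking NADH for full effect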
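controls = No-NADH positive control and DMSO neutral control | system = Clostridium kluyveri diaphorase enzyme | timing = reaction incubation of 16 min at room temperature | signal = resorufin fluorescence 544/590 nm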
PMI activator: increases human mannose-6-phosphate isomerase activity | purified human PMI, coupled resazurin fluorescence, 20 min; hits give high values; 1 = vehicle control, 0 substrate-free wells | activation factor at 20 µM | 190,000 compounds, 0.005% hits | AID 1214;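 active means activation factor of 2 or more at 20 µM, relative to plate controls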
Target sequence (P34949 whole entry, looked up): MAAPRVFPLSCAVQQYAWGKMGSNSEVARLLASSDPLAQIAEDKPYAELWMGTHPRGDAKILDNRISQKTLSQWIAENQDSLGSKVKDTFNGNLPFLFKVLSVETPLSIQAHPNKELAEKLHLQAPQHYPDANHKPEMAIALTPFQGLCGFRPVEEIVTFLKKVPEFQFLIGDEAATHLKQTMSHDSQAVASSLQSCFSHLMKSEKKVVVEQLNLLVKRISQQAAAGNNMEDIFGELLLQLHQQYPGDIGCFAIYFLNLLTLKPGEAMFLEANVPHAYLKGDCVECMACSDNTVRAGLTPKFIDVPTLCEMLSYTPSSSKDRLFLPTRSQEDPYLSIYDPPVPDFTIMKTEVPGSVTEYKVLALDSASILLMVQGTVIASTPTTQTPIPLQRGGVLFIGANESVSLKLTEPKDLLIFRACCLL
PMI act satM6P: PMI (human) activation, high substrate | P34949 | coupled PMI enzyme assay, resazurin fluorescence, 20 min; hits give high values; 1 = untreated enzyme, 0 = substrate-free blank | activation factor at 20 µM | 190,000 compounds, 0.34% hits | AID 1216;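 active means activation factor of 2 or more at 20 µM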
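Test system: human phosphomannose isomerase with PGI, G6PDH, diaphorase coupling enzymes; amount: 15 ng/mL PMI; incubation: enzyme reaction with compound 20 min at room temperature; technique: resorufin fluorescence (Ex 544/Em 590 nm) from resazurin via diaphorase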
Diaphorase act: counter-screen for diaphorase-based assays: diaphorase activators and chemical reducers. activation factor at 20 µM. 190,000 compounds, 0.005% hits. AID 1229. Diaphorase/resazurin coupled assay, resorufin fluorescence, 16 min; hits give high values; 1 = vehicle wells, 0 = NADH-free wells;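 active means diaphorase activity raised at least twofold by the compound at 20 µM; inactive means activation factor below 2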
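test system = bacterial diaphorase enzyme (C. kluyveri) | quantity = enzyme 0.07 U/mL final | reagent = NADH substrate 0.114 mM plus resazurin dye 0.1 mM, final | incubation = 16 min enzyme reaction, ambient temperature | buffer or medium = HEPES pH 7.4 buffer with MgCl2 and Tween 20 | signal = fluorescence of resorufin, 544 nm excitation, 590 nm emission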
G6PDH counter: L. mesenteroides G6PDH inhibition counter-screen; Purified L. mesenteroides G6PDH, diaphorase/resazurin coupled fluorescence, 45 min; inhibition, % at 5 µM; 200,000 compounds, 0.12% hits; in the data active means inhibition above about 50%
The depositor's hits bear a star; / = no result shown.

SMILES	Diaph inh CS	PMI activator	PMI act satM6P	Diaphorase act	G6PDH counter
CCCNC(=S)Nc1ccc2nc(-c3ccccn3)c(-c3ccccn3)nc2c1	52*	0.7	1.1	0.5	49
CC1=NN(C(=S)Nc2ccccc2)C(c2ccccc2)C1 (stereo unspecified)	15	0.9	0.9	0.9	8
O=[N+]([O-])c1ccc(/C=N/NS(=O)(=O)c2ccc(Cl)cc2)o1	11	1.6	2.2*	0.9	13
CN1CCN(C(=O)c2cnn3c2NC(c2ccccc2)CC3C(F)(F)F)CC1 (stereo unspecified)	6	0.9	0.9	0.9	13
O=C(Nc1ccc(N2CCOCC2)cc1)c1ccc2nc(-c3ccco3)c(-c3ccco3)nc2c1	30	0.9	1.1	0.7	-60
COc1cc(/C=N/Nc2ccc(Cl)c(C(=O)O)c2)ccc1OC(=O)c1ccco1	-10	1.6	1.5	1.1	8
CCN(CC)C(=O)c1ccc2nc3ccccc3nc2c1	14	1.6	2.2*	0.9	8
O=C(Nc1cccc(N=Cc2cc(Br)cc(Br)c2O)c1)c1ccco1	55*	0.7	0.5	0.4	39
O=C(O)c1cccc2c1C(=O)c1ccccc1C2=O	3	1.8	2.5*	1	5
CC(C)c1nc2sc3c(=O)[nH]c(=S)[nH]c3c2c2c1CCC2	85*	0.8	1	0.1	4
O=C1Nc2ccccc2N2CCCC12 (stereo unspecified)	60*	1.2	1.8	0.4	15
CO/N=C/C1CCN(c2ncc(C(F)(F)F)cc2Cl)C1=O (stereo unspecified)	-11	1.1	1.1	1.1	10
O=C1C(Nc2ccccc2)=C(N2CCCCC2)C(=O)c2ccccc21	23	1.1	0.9	0.8	57*
CCOC(=O)SC1=N/C(=C\c2ccc(N(C)C)cc2)C(=O)S1	50*	0.6	0.8	0.5	-24
COc1cc(CN2CCCC(CO)(Cc3ccccc3C)C2)cc2c1OCO2 (stereo unspecified)	7	0.9	1	0.9	2
COc1ccc(C(=O)NC(=S)NNC(=O)c2cnccn2)cc1	65*	0.7	1.1	0.4	-3
Cc1ccccc1NC(=S)Nc1cccc2cnccc12	52*	0.4	0.3	0.5	21
C[C@@H]1C=C(C(=O)N2CCN(C)CC2)O[C@H](OCc2ccc(CO)cc2)C1	68*	1	1	0.3	8
Cc1cccc(C=Nc2ccc3c(c2)oc2ccccc23)c1O	12	0.8	0.7	0.9	18
CCCCNC(=O)Oc1cc(CCl)on1	70*	1.1	1	0.3	7
CCCCN1C(=O)C2(NNc3ccccc3O2)c2ccccc21 (stereo unspecified)	12	1.6	2.1*	0.9	7
O=C(COC(=O)Cc1ccccc1F)Nc1cccc(S(=O)(=O)NC2=NCCCCC2)c1	0	0.9	0.9	1	7
O=C(CCS(=O)(=O)c1ccccc1)Nc1nc(-c2cccs2)cs1	4	1.1	1	1	50*
c1ccc(N/N=C(\Cc2nc3ccccc3[nH]2)c2ccccc2)cc1	10	1.8	2.9*	0.9	4
CCOC(=O)C(=NC(C)CC)NNc1ccc(Br)cc1 (stereo unspecified)	6	1.6	2.7*	0.9	6
SMILES	Diaph inh CS	PMI activator	PMI act satM6P	Diaphorase act	G6PDH counter
O=C(CCN1CCOCC1)NNC(=S)NC(=O)c1ccc(Br)cc1	66*	0.7	0.9	0.3	-10
Cc1cc(C)n2nc(SCc3nnc(SCc4ccccc4Cl)s3)nc2n1	58*	0.9	0.9	0.4	-10
O=C(O)CCn1cc(/C=C2\NC(=S)N(c3ccccc3)C2=O)c(-c2ccc(Br)cc2)n1	23	1	1	0.8	2
COc1ccccc1-c1c(C(F)(F)F)oc2cc(OC(=O)c3ccc([N+](=O)[O-])cc3)ccc2c1=O	14	0.9	1	0.9	-18
c1coc(C2=Nc3cccc4cccc(c34)N2)c1	60*	0.7	0.4	0.4	46
Cc1ccc(NC(=O)CSc2nc3ccccc3c(=O)n2CCCN2CCCCC2)cc1C	3	0.9	0.9	1	2
c1coc(-c2nc(-c3ccco3)c(-c3ccco3)nc2-c2ccco2)c1	94*	0.9	0.8	0.1	21
Cc1cc(C)c2nc(NNC(=O)c3ccc(S(=O)(=O)N4CCc5ccccc5C4)cc3)sc2c1	7	1.1	1.1	0.9	8
COc1ccc2nc(C)c(C(=O)OCCN(C)C)cc2c1	17	0.9	0.9	0.8	6
COc1ccc(Oc2nc(OC)cc(OC)n2)cc1	-15	1.1	1.1	1.2	4
CCCn1c(CNc2ccccc2O)nc2ccccc21	32	0.5	0.7	0.7	62*
CNC(=S)N/N=C1\CC(c2ccccc2)Oc2ccccc21 (stereo unspecified)	27	0.9	0.9	0.7	1
Cc1ccc(C(=O)Nc2ccc([N+](=O)[O-])cn2)o1	2	1	1	1	-2
O=C(C1CCCO1)N1CCN(Cc2c(O)ccc3ccccc23)CC1 (stereo unspecified)	56*	0.6	0.7	0.4	22
Oc1ccc2ccccc2c1C=Nc1ccc(Cl)cn1	62*	0.4	0.2	0.4	58*
C=CCNc1nc(NCc2ccccc2)c(C#N)c2c1CN(C)CC2	63*	0.5	0.3	0.4	12
COC(=O)C1=C(O)/C(=C\c2ccc(CNS(=O)(=O)c3ccc(Cl)cc3)o2)N=C1C	26	1.3	1.4	0.7	-23
S=C(Nc1ccc2nsnc2c1)N1CCCCC1	66*	0.8	1.1	0.3	50
COc1ccc(/C=C(/NC(=O)c2cccc([N+](=O)[O-])c2)C(=O)O)cc1	12	1.7	2*	0.9	0
COc1ccc(N2CSC3=C(C#N)C(c4cccc(OC)c4OC)CC(=O)N3C2)cc1 (stereo unspecified)	45	0.8	1.2	0.6	33
Cc1cc(/C=C2/NC(=O)N(Cc3ccccc3F)C2=O)c(C)n1C	20	1.1	0.9	0.8	-6
O=C(CN(Cc1ccccc1)S(=O)(=O)c1ccc(S(=O)(=O)N2CCOCC2)cc1)Nc1ccccc1	0	1.1	1.1	1	10
O=C(O)c1cc(-c2ccccc2)on1	2	1.1	1.1	1	-4
CCOC(=O)C(=NC1CCCCC1)NNc1cccc(C(F)(F)F)c1	27	0.8	0.9	0.7	-8
Oc1ccc(CNc2ccccc2F)c2cccnc12	89*	0.5	0.3	0.1	20
Cc1ccc(C(=O)NC(=S)Nc2c(C)ccc3nsnc23)cc1	17	0.7	0.7	0.8	-3
Cc1onc(NC(=O)c2ccc(Cl)cc2Cl)c1Br	13	1.2	1.1	0.9	5
Cc1cc(=S)cc(C)n1CCO	6	1.6	2.4*	0.9	-1
